Assay results as given in ChEMBL document CHEMBL3997810, “A Novel Potent Anticancer Compound Optimized from a Natural Oridonin Scaffold Induces Apoptosis and Cell Cycle Arrest through the Mitochondrial Pathway” (J Med Chem, 2017).
The source made the active and inactive calls. No cut-off for these calls is given here.

How the values were obtained:
MCF7 [1] = test: Antitumor activity against human MCF7 cells xenografted in Balb/c nude mouse assessed as tumor growth inhibition at 20 mg/kg/day, iv for 4 weeks relative to control; type: functional; settings: 672 h, read-out: TGI
Summary of the method: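 Six-week-old male BALB/c nude mice received 1 × 10^6 MCF-7 cells subcutaneously in the right flank. After 7 d of tumor growth, mice were randomized into groups of six. Dosing was 20 mg/kg iv once daily for 28 days in 10% DMF/2% poloxamer/88% saline. Tumor volume (L × W²/2) and body weight were recorded every 2 days. Inhibition = (1 − mean treated/control tumor weight) × 100%.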

MCF7 [2] = test: Antiproliferative activity against human MCF7 cells after 72 hrs by MTT assay; type: functional, cell-based; settings: MCF7, 72 h
Summary of the method: (§1)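 MGC-803 and MCF-7 cells grown in DMEM (MCF-7 with 1× NEAA); Bel-7402 and K562 grown in RPMI 1640; all media with 10% FBS. Cells seeded at 3500/well, pre-incubated 24 h, then exposed to compounds in fresh medium (DMSO ≤0.25%) for 72 h at 37 °C. MTT read-out at 570 nm. Quadruplicate wells, repeated three times; means ± SD (n = 3).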

NCI-H460 = test: Antiproliferative activity against human NCI-H460 cells after 48 hrs by MTT assay; type: functional, cell-based; settings: NCI-H460, 48 h
Summary of the method: (§2)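 Colorimetric MTT assay. KB-3-1, NCI-H460 and Bel-7404 cells were seeded at 4000 cells/well; resistant KB/CP4, NCI-H460/MX20 and Bel-7404/CP20 were seeded at 7000 cells/well. Cells were pre-incubated 24 h at 37 °C, 5% CO2, then exposed to a compound concentration series for 48 h with DMSO ≤0.25%. Absorbance read at 570 nm. Quadruplicate wells, three repeats; means ± SD.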

Mus musculus [3] = test: Cardiotoxicity in Balb/c nude mouse xenografted with human MCF7 cells assessed as morphological changes in heart at 20 mg/kg/day, iv for 4 weeks by hematoxylin and eosin staining based microscopic method; type: toxicity, organism-based; settings: in vivo, 672 h
Summary of the method: (§3)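 Male BALB/c nude mice (6 weeks old) carrying subcutaneous MCF-7 xenografts (1 × 10^6 cells). Dosed iv 20 mg/kg daily for 28 days in 10% DMF/2% poloxamer/88% saline; six mice per group. Organs then fixed in 4% paraformaldehyde, paraffin-embedded, cut at 5 μm, stained with Harris hematoxylin and eosin-phloxine, and examined by light microscopy.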

Mus musculus [4] = test: Toxicity in Balb/c nude mouse xenografted with human MCF7 cells assessed as morphological changes in lungs at 20 mg/kg/day, iv for 4 weeks by hematoxylin and eosin staining based microscopic method; type: organism-based; settings: in vivo, 672 h
Summary of the method: (§4)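 Male BALB/c nude mice aged six weeks received 1 × 10^6 MCF-7 cells subcutaneously in the right flank. After 7 d they were randomized and dosed 20 mg/kg iv once daily in 10% DMF/2% poloxamer/88% saline; saline control. Heart, liver, spleen, lung and kidney were fixed in 4% paraformaldehyde, paraffin-embedded, sectioned at 5 μm, H&E stained and examined microscopically.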

Bel-7402 [5] = test: Cytotoxicity against human Bel7402 cells at 10 to 50 uM after 24 hrs by LDH assay; type: functional, cell-based
Summary of the method: (§5)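 Membrane integrity assay on MCF-7 and Bel-7402 cells seeded at ~5 × 10^3 per well for 24 h, then given compounds at 10, 20 or 50 μM. Culture medium collected and assayed with CytoTox-ONE LDH reagent for 10 min, followed by stop solution. Fluorescence read at Ex 560/Em 590 nm. Expressed as percentage of unstimulated cells.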

[6] = Antiproliferative activity against human NCI-H460/MX20 cells after 48 hrs by MTT assay; type: functional, cell-based; settings: NCI-H460/MX20, 48 h; summary of the method: as §2
BEL-7404 tumor cell line = test: Antiproliferative activity against human Bel7404 cells after 48 hrs by MTT assay; type: functional, cell-based; settings: BEL-7404, 48 h; summary of the method: as §2
K562 = test: Antiproliferative activity against human K562 cells after 72 hrs by MTT assay; type: functional, cell-based; settings: K562, 72 h; summary of the method: as §1
Mus musculus [7] = test: Hepatotoxicity in Balb/c nude mouse xenografted with human MCF7 cells assessed as morphological changes in liver at 20 mg/kg/day, iv for 4 weeks by hematoxylin and eosin staining based microscopic method; type: toxicity, organism-based; settings: in vivo, 672 h; summary of the method: as §3
MCF7 [8] = test: Cytotoxicity against human MCF7 cells at 10 to 50 uM after 24 hrs by LDH assay; type: functional, cell-based; summary of the method: as §5
Bel-7402 [9] = test: Antiproliferative activity against human Bel7402 cells after 72 hrs by MTT assay; type: functional, cell-based; settings: Bel-7402, 72 h; summary of the method: as §1
Mus musculus [10] = test: Nephrotoxicity in Balb/c nude mouse xenografted with human MCF7 cells assessed as morphological changes in kidney at 20 mg/kg/day, iv for 4 weeks by hematoxylin and eosin staining based microscopic method; type: toxicity, organism-based; settings: in vivo, 672 h; summary of the method: as §4
[11] = Antiproliferative activity against human BEL7404/CP20 cells after 48 hrs by MTT assay; type: functional, cell-based; settings: BEL7404/CP20, 48 h; summary of the method: as §2
Mus musculus [12] = test: Toxicity in Balb/c nude mouse xenografted with human MCF7 cells assessed as changes in body weight at 20 mg/kg/day, iv for 4 weeks measured once in 2 days during compound dosing; type: organism-based; settings: in vivo
Summary of the method: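 Mice received 1 × 10^6 tumor cells subcutaneously in the right flank: MCF-7 in male BALB/c nude mice aged six weeks, H22 in male ICR mice aged five weeks. After 7 d they were randomized (six or eight per group). Dosing was 20 mg/kg iv daily in 10% DMF/2% poloxamer/88% saline for 21 or 28 days; saline control. Body weight was recorded every 2 days.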

[13] = Selectivity ratio of IC50 for human L02 cells to IC50 for human Bel7402 cells
Mus musculus [14] = test: Toxicity in Balb/c nude mouse xenografted with human MCF7 cells assessed as morphological changes in spleen at 20 mg/kg/day, iv for 4 weeks by hematoxylin and eosin staining based microscopic method; type: organism-based; settings: in vivo, 672 h; summary of the method: as §4
[15] = Antiproliferative activity against human KB/CP4 cells after 48 hrs by MTT assay; type: functional, cell-based; settings: KB/CP4, 48 h; summary of the method: as §2
MGC-803 = test: Antiproliferative activity against human MGC803 cells after 72 hrs by MTT assay; type: functional, cell-based; settings: MGC-803, 72 h; summary of the method: as §1
KB 3-1 = test: Antiproliferative activity against human KB-3-1 cells after 48 hrs by MTT assay; type: functional, cell-based; settings: KB 3-1, 48 h; summary of the method: as §2
Bel-7402 [16] = test: Antiproliferative activity against human Bel7402 cells at 1 uM after 72 hrs by MTT assay; type: functional, cell-based
[17] = Selectivity ratio of IC50 for human KB/CP4 cells to IC50 for human KB-3-1 cells

Row | Compound | inhibition in vivo at 20 mg/kg/day (MCF7 [1]) | IC50 (MCF7 [2]) | IC50 (NCI-H460) | Activity (Mus musculus [3]) | Activity (Mus musculus [4]) | Activity (Bel-7402 [5]) | IC50 [6] | IC50 (BEL-7404 tumor cell line) | IC50 (K562) | Activity (Mus musculus [7]) | Activity (MCF7 [8]) | IC50 (Bel-7402 [9]) | Activity (Mus musculus [10]) | IC50 [11] | Activity (Mus musculus [12]) | Ratio IC50 [13] | IC50 [15] | IC50 (MGC-803) | IC50 (KB 3-1) | Ratio IC50 [17] | further results
1 | O=P1(N(CCCl)CCCl)NCCCO1 (stereo not drawn) [CYCLOPHOSPHAMIDE ANHYDROUS] | 64.6% | – | – | – | – | – | – | – | – | – | – | – | – | – | – | – | – | – | – | – | –
2 | C=C1C(=O)[C@]23[C@H](O)[C@H]1CC[C@H]2[C@@]12CO[C@]3(O)[C@@H](O)[C@@H]1C(C)(C)CC[C@@H]2O [ORIDONIN] | 58.9% | 17.9 µM | 20.5 µM | Non-Toxic | Non-Toxic | inactive | 25.9 µM | 17.9 µM | 4.33 µM | Non-Toxic | inactive | 5.41 µM | Non-Toxic | 17.2 µM | Non-Toxic | 6 | 10.8 µM | 9.06 µM | 13.2 µM | – | Activity (Mus musculus [14]): Non-Toxic
3 | C=C1C(=O)[C@]23[C@H](O)[C@H]1CC[C@H]2[C@]12C=CCC(C)(C)[C@H]1[C@H](O)[C@]3(O)OC2 | 61.6% | 1.99 µM | 2.69 µM | Non-Toxic | Non-Toxic | inactive | 11.1 µM | 3.91 µM | 0.22 µM | Non-Toxic | inactive | 1.59 µM | Non-Toxic | 4.98 µM | Non-Toxic | – | 2.98 µM | 1.22 µM | 5.16 µM | <1 | Activity (Mus musculus [14]): Non-Toxic; Activity (Bel-7402 [16]): Active
4 | C=C1C(=O)[C@]23[C@H](O)[C@H]1CC[C@H]2[C@]12C=CC(=O)C(C)(C)[C@H]1[C@H](O)[C@]3(O)OC2 | – | 11.1 µM | 19.2 µM | – | – | inactive | 54 µM | 16.2 µM | 2.79 µM | – | inactive | 3.43 µM | – | 15.1 µM | – | – | 16.1 µM | 5.58 µM | 16.7 µM | <1 | Activity (Bel-7402 [16]): Active
5 | C=C1C(=O)[C@]23[C@H](OC(=O)c4cccc(C)c4)[C@H]1CC[C@H]2[C@]12C=CCC(C)(C)[C@H]1[C@H](O)[C@]3(O)OC2 | – | 0.18 µM | 2.44 µM | – | – | – | 14.2 µM | 6.56 µM | 1.27 µM | – | – | 0.45 µM | – | 3.42 µM | – | 14.58 | 1.01 µM | 1.02 µM | 6.21 µM | <1 | –
